{"source": "ChEMBL document CHEMBL1149369", "about": "“Isolation, structure elucidation, total synthesis, and evaluation of new natural and synthetic ceramides on human SK-MEL-1 melanoma cells” (J Med Chem, 2006)", "assay_type_in_all_cases": "functional, cell-based", "key": {"SK-MEL-1 [1]": {"tested_on": "SK-MEL-1", "test": "Apoptotic activity in human SK-MEL-1 cells measured as procaspase 9 cleavage by Western blot analysis", "method_in_brief": "(§1)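 Western blot for procaspase-8 and -9 in SK-MEL-1 cells cultured with 10 µM or 30 µM ceramides and harvested at 12 h.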"}, "SK-MEL-1 [2]": {"tested_on": "SK-MEL-1", "test": "Apoptotic activity in human SK-MEL-1 cells measured as procaspase 8 cleavage by Western blot analysis", "method_in_brief": "as §1"}, "SK-MEL-1 [3]": {"tested_on": "SK-MEL-1", "test": "Apoptotic activity in human SK-MEL-1 cells measured as induction of poly ADP-ribose polymerase cleavage by Western blot analysis", "method_in_brief": "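SK-MEL-1 cells exposed 12 h to 10 µM or 30 µM ceramides; untreated controls. Cells pelleted, washed in ice-cold PBS, lysed; SDS-PAGE and immunoblot with anti-PARP antibody that also detects the 85 kDa cleavage fragment.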"}, "SK-MEL-1 [4]": {"tested_on": "SK-MEL-1", "test": "Apoptotic activity in human SK-MEL-1 cells measured as induction of DNA fragmentation", "method_in_brief": "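SK-MEL-1 cells incubated 6 h or 12 h with 10-30 µM ceramides or untreated. 4 × 10^5 cells lysed in 50 mM Tris-HCl pH 8.0, 10 mM EDTA, 0.5% SDS, RNase A (37 °C, 1 h), then proteinase K (50 °C, 2 h). Phenol-chloroform-isoamyl alcohol extraction; 2% agarose gel in TAE at 40 V, 4 h; ethidium bromide staining, UV visualisation of ladders.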"}, "SK-MEL-1 [5]": {"tested_on": "SK-MEL-1", "test": "Antiproliferative activity against human SK-MEL-1 cells by MTT assay", "method_in_brief": "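SK-MEL-1 in RPMI 1640 + 10% heat-inactivated FBS, 37 °C, 5% CO2; resuspended in fresh medium 24 h before treatment. 1 × 10^4 exponentially growing cells exposed 72 h at 37 °C to graded concentrations (10 mM ethanol/dodecane 49:1 stocks; final solvent ≤0.5%, vehicle controls). MTT; OD 570 nm vs control; IC50 by curve fitting; two independent experiments, triplicate determinations.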"}}, "note": "The source made the active and inactive calls. The rule behind the calls is not given here."}
{"molecule": "CCCCCCCCCCCCCCCCCC[C@@H](OC(C)=O)[C@@H](OC(C)=O)[C@H](COC(C)=O)NC(=O)[C@H](OC(C)=O)[C@@H](CCCCCCCCCCCCCCCCC)OC(C)=O", "values": [{"measurement": "Activity", "setting": "SK-MEL-1 [1]", "value": "Active"}, {"measurement": "Activity", "setting": "SK-MEL-1 [2]", "value": "Active"}, {"measurement": "Activity", "setting": "SK-MEL-1 [3]", "value": "Active"}, {"measurement": "Activity", "setting": "SK-MEL-1 [4]", "value": "Dose-dependent effect"}, {"measurement": "IC50", "setting": "SK-MEL-1 [5]", "value": 5.6, "unit": "µM"}]}
{"molecule": "CCCCCCCCCCCCCCCCCC[C@@H](OC(C)=O)[C@@H](OC(C)=O)[C@H](COC(C)=O)NC(=O)[C@H](OC(C)=O)[C@H](CCCCCCCCCCCCCCCCC)OC(C)=O", "values": [{"measurement": "Activity", "setting": "SK-MEL-1 [1]", "value": "Active"}, {"measurement": "Activity", "setting": "SK-MEL-1 [2]", "value": "Active"}, {"measurement": "Activity", "setting": "SK-MEL-1 [3]", "value": "Active"}, {"measurement": "Activity", "setting": "SK-MEL-1 [4]", "value": "Dose-dependent effect"}, {"measurement": "IC50", "setting": "SK-MEL-1 [5]", "value": 7.1, "unit": "µM"}]}
{"molecule": "CCCCCCCCCCCCCCCCCC[C@@H](OC(C)=O)C(=O)N[C@@H](COC(C)=O)[C@H](OC(C)=O)[C@@H](CCCCCCCCCCCCCCCCCC)OC(C)=O", "values": [{"measurement": "Activity", "setting": "SK-MEL-1 [1]", "value": "Active"}, {"measurement": "Activity", "setting": "SK-MEL-1 [2]", "value": "Active"}, {"measurement": "Activity", "setting": "SK-MEL-1 [3]", "value": "Active"}, {"measurement": "Activity", "setting": "SK-MEL-1 [4]", "value": "Dose-dependent effect"}, {"measurement": "IC50", "setting": "SK-MEL-1 [5]", "value": 7.7, "unit": "µM"}]}
{"molecule": "CCCCCCCCCCCCCCCCCC[C@@H](OC(C)=O)[C@@H](OC(C)=O)[C@H](COC(C)=O)NC(=O)[C@@H](OC(C)=O)[C@H](CCCCCCCCCCCCCCCCC)OC(C)=O", "values": [{"measurement": "Activity", "setting": "SK-MEL-1 [1]", "value": "Active"}, {"measurement": "Activity", "setting": "SK-MEL-1 [2]", "value": "Active"}, {"measurement": "Activity", "setting": "SK-MEL-1 [3]", "value": "Active"}, {"measurement": "Activity", "setting": "SK-MEL-1 [4]", "value": "Dose-dependent effect"}, {"measurement": "IC50", "setting": "SK-MEL-1 [5]", "value": 10.2, "unit": "µM"}]}
{"molecule": "CCCCCCCCCCCCCCCCCC[C@@H](OC(C)=O)[C@@H](OC(C)=O)[C@H](COC(C)=O)NC(=O)[C@@H](OC(C)=O)[C@@H](CCCCCCCCCCCCCCCCC)OC(C)=O", "values": [{"measurement": "Activity", "setting": "SK-MEL-1 [1]", "value": "Active"}, {"measurement": "Activity", "setting": "SK-MEL-1 [2]", "value": "Active"}, {"measurement": "Activity", "setting": "SK-MEL-1 [3]", "value": "Active"}, {"measurement": "Activity", "setting": "SK-MEL-1 [4]", "value": "Dose-dependent effect"}, {"measurement": "IC50", "setting": "SK-MEL-1 [5]", "value": 3.9, "unit": "µM"}]}
